# Results collected from several papers.
# Compare with care: the assays were run in different laboratories.
# Target: Aurora kinase B (AURKB, Homo sapiens, UniProt Q96GD4)
SMILES,test,conditions,remaining binding
CNC(=O)[C@@H]1CC[C@@H](n2c(-c3ccc4cnccc4c3)nc3ccc(C(=O)NCc4cccc(C(N)=O)c4)cc32)C1,"binding, competition with immobilised ligand",1 µM,95%
CC(C)(C)c1ccc(-c2nc(CBr)nn2-c2cccc(O)c2)cc1,"cell-free assay, competition with immobilised ligand",10 µM,69%
CNC(=O)Nc1ccc2c(c1)CC[C@@]21OC(=O)N(CC(=O)N(Cc2ccc(F)cc2)[C@@H](C)C(F)(F)F)C1=O,"cell-free assay, competition with immobilised ligand",1 µM,86%
COc1cnc(Nc2cccc(S(N)(=O)=O)c2)nc1N1CCN(c2ccccc2)CC1,"binding, competition with immobilised ligand",1 µM,89%
C[C@@H]1CN(c2ccc3ncc(-c4ccc5[nH]nc(C6CC6)c5c4)n3n2)C[C@H](C)O1,"binding, competition with immobilised ligand",50 nM,100%
COc1ccc2c(O[C@@H]3C[C@H]4C(=O)N[C@]5(C(=O)O)CC5/C=C\CCCCC[C@H](NC(=O)OC5CCCC5)C(=O)N4C3)cc(-c3csc(NC(=O)C(C)C)n3)nc2c1C (some centres unmarked),"cell-free assay, competition with immobilised ligand",1 µM,91%
CN(C)c1nccc(-c2cnc3ncccn23)n1,binding,1 µM,76%
CCC(=O)N[C@H]1CC[C@@H](C(=O)N(C)c2ccc(-c3nc4ccccc4o3)cc2)C1,"cell-free assay, competition with immobilised ligand",1 µM,83%
O=C(NCC1CCOCC1)c1n[nH]cc1NC(=O)c1c(F)cccc1F,"binding, competition with immobilised ligand",1 µM,78%
FC(F)(F)Oc1cccc(-c2cnc3ccc(-c4ccncc4)nn23)c1,"cell-free assay, competition with immobilised ligand",5 µM,73%
CN([C@@H]1CCc2c(CC(=O)O)c3cc(S(C)(=O)=O)ccc3n2C1)S(=O)(=O)c1ccc(F)cc1,"cell-free assay, competition with immobilised ligand",1 µM,83%
O=C(c1ccc(Nc2ncc(Cl)c(-c3cc4ccccc4s3)n2)cc1)N1CCC(N2CCCC2)CC1,"binding, competition with immobilised ligand",1 µM,17%
CCN1CCN(Cc2ccc(C(=O)Nc3ccc(C)c(Oc4ccc5c(c4)CC(=O)N5)c3)cc2C(F)(F)F)CC1,"binding, competition with immobilised ligand",1 µM,100%
O=C(NCCCN1CCOCC1)c1ccc(Nc2nccc(-c3cc4ccccc4s3)n2)cc1,"binding, competition with immobilised ligand",1 µM,48%
N#Cc1ccccc1CSc1nnc2c(n1)[nH]c1ccccc12,"binding, competition with immobilised ligand",10 µM,100%
CN(CCCC(F)(F)F)c1nccc(-c2cnn3ncccc23)n1,binding,1 µM,98%
O=C(c1ccc(Nc2ncc(Cl)c(-c3ccc(Cl)s3)n2)cc1)N1CCC(N2CCCC2)CC1,"binding, competition with immobilised ligand",1 µM,8.3%
CN(c1nccc(-c2cnn3ncccc23)n1)C1CC1,binding,1 µM,100%
CSc1cccnc1N1CCN(Cc2nc3ccccc3[nH]2)CC1,"cell-free assay, competition with immobilised ligand",1 µM,67%
C[C@H]1CCN(c2nccc(-c3cnn4ncccc34)n2)C1,binding,1 µM,70%
COc1ncc2cc3ccccc3nc2c1C#N,"cell-free assay, competition with immobilised ligand",5 µM,94%
CC(=O)N1CCC(c2ccc(C(=O)NC3=NCCN3)cc2C(F)(F)F)CC1,"cell-free assay, competition with immobilised ligand",1 µM,100%
N[C@@H]1CCN(c2nccc(-c3cnn4ncccc34)n2)C1,binding,1 µM,99%
